# Pf Dd2 growth: P. falciparum Dd2 growth inhibitors, primary screen, SYBR Green fluorescence, single dose replicates; 72 h; stronger effect = lower value; activity change, % at 10 µM; 94,000 tested, 2.3% active; in the data active = activity change below about -80%
# GASC1 inh: inhibitors of GASC-1 (KDM4C) histone demethylase, primary screen, biochemical, single concentration HTS. inhibition, % at 12.5 µM. GST-KDM4C 2-372, H3K9me3 peptide, LANCE TR-FRET. Lysine-specific demethylase 4C (Homo sapiens), Q9H3R0. 96,000 tested, 0.15% active. AID 720574, 2013;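 active = mean replicate inhibition above about 25%, with at least 55% of replicates also reaching it, limit read from the data, passing the limit was not always enough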
# Target sequence (Q9H3R0 2-372 limits assumed): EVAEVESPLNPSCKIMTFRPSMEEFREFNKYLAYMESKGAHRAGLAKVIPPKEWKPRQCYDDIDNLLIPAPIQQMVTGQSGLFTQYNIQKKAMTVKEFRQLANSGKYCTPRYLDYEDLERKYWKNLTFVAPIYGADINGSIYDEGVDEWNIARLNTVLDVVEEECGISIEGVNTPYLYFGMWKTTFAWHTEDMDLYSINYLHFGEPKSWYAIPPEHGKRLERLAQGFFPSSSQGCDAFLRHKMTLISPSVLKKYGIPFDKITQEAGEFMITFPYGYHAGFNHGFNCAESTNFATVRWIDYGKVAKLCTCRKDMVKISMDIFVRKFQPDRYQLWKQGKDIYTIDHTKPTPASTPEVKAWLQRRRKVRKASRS
#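 Test system – GST-tagged GASC-1 (JMJD2C) catalytic fragment, aa 2-372 · Medium – HEPES buffer, pH 7.5, plus ascorbate · Reagent – H3K9me3 peptide with Fe(II)/2OG · Compound – one test concentration per compound · Timing – 30 min reaction, 60 min detection, RT · Technique – TR-FRET with Eu antibody and ULight streptavidin, EDTA stop · Read-out basis – inhibition from TR-FRET ratio decrease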
# IDH1 R132H inh: inhibitors of IDH1 R132H reductase, primary screen, biochemical, plate reader, single point; inhibition, % at 10 µM; diaphorase/resazurin fluorescence, 60 min; 70,000 tested, 0.18% active; AID 624101, 2012; Isocitrate dehydrogenase [NADP] cytoplasmic (Homo sapiens), O75874; in the data active = inhibition above about 34%;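 note: 0% = DMSO and 100% = no enzyme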
# Tcruzi prolif: T. cruzi intracellular proliferation inhibitors, primary screen, cell-based, beta-gal Tulahuen parasites, NIH3T3 host, luminescence | T. cruzi beta-gal in NIH3T3, GalScreen luminescence, 90 h | inhibition, % at 8.34 µM | 77,000 tested, 5.9% active | AID 624255, 2012;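 active = mean inhibition above about 93%, with at least 55% of replicates each passing it, limit read from the data, passing the limit was not always enough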
# * hit, by the source's call; · = not tested or not shown. Shown are actives, neighbours in structure and some others; about 5.9% of the full set was active somewhere.
SMILES,Pf Dd2 growth,GASC1 inh,IDH1 R132H inh,Tcruzi prolif
COc1ccc(NC(=O)Nc2ccc3c(c2)C(=O)N([C@H](C)CO)C[C@@H](C)[C@@H](CN(C)CC2CCCCC2)OCCCC[C@@H](C)O3)cc1,-81.3*,1.2,2.4,91.6
C[C@H]1CN([C@@H](C)CO)C(=O)c2c(c3ccccc3n2C)-c2ccccc2CO[C@H]1CN(C)Cc1cccc(C(=O)O)c1,-31.9,0.8,·,-18.3
Cc1cccc(S(=O)(=O)N2CCCCN3[C@H](C2)[C@@H](c2ccc(-c4ccccc4)cc2)[C@@H]3CO)c1,-25.3,·,·,77.1
C/C=C/c1ccc2c(c1)O[C@H](CN(C)C(=O)c1ccc3c(c1)OCO3)[C@H](C)CN([C@H](C)CO)S2(=O)=O,-11.1,-0.6,2.6,51.8
C[C@H](CO)N1C[C@H](C)[C@@H](CN(C)Cc2ccccn2)Oc2ncc(C#CC3(O)CCCC3)cc2C1=O,31.5,41.0*,2.3,18.8
COc1cccc(CN(C)C[C@H]2OCc3ccccc3-c3c(n(C)c4ccccc34)C(=O)N([C@H](C)CO)C[C@H]2C)c1,-88.0*,-0.4,·,·
COc1ccc(S(=O)(=O)N(C)C[C@H]2OCCCC[C@H](C)Oc3ccc(NC(=O)Nc4ccccc4)cc3C(=O)N([C@H](C)CO)C[C@@H]2C)cc1,-37.8,-1.4,0.3,53.1
O=C(C[C@H]1CC[C@H]2[C@@H](COC[C@@H](O)CN2S(=O)(=O)c2ccccc2)O1)Nc1ccc(-c2ccccc2)cc1,-13.6,2.5,·,88.0
COc1ccc(Cl)cc1NC(=O)CN(C)S(=O)(=O)c1c(C)cc(C)cc1C,·,·,-0.1,·
C[C@@H]1CCCCO[C@@H](CN(C)C(=O)C2CCCCC2)[C@@H](C)CN([C@@H](C)CO)C(=O)c2cc(NC(=O)Nc3ccc(F)cc3)ccc2O1,-78.8,0.1,·,75.9
C[C@@H]1CN([C@@H](C)CO)C(=O)c2c(c3ccccc3n2C)-c2ccccc2CO[C@H]1CN(C)Cc1ccc(Cl)c(Cl)c1,-91.1*,-2.6,·,·
CN(C)c1ccc2c(c1)[C@H]1C[C@@H](CC(=O)NCc3ccccc3)O[C@@H](CO)[C@H]1O2,-7.9,39.6*,-1.6,43.1
COc1ccc([N+](=O)[O-])cc1NC(=O)CN(c1ccc(F)c(Cl)c1)S(C)(=O)=O,·,·,-0.4,·
CS(=O)(=O)N(CC(=O)Nc1ccc(F)cc1)c1cccc2ccccc12,·,·,-0.8,·
C[C@H]1CN([C@@H](C)CO)S(=O)(=O)c2ccc(-c3ccccc3)cc2O[C@@H]1CN(C)Cc1cccnc1,-33.9,-3.4,·,116.2*
O=C(Cn1cnc2ccccc2c1=O)Nc1ccc2c(c1)oc1ccccc12,·,·,0.0,·
Nc1ccc2nc(SCC(=O)Nc3ccc(Oc4ccccc4)cc3)sc2c1,·,·,-0.3,·
C[C@@H]1CCCCO[C@@H](CN(C)Cc2ccc(C(F)(F)F)cc2)[C@@H](C)CN([C@@H](C)CO)C(=O)c2cc(NC(=O)Nc3ccc4c(c3)OCO4)ccc2O1,-7.6,-1.0,1.5,85.5
CCS(=O)(=O)N1CC2(C1)CN(S(=O)(=O)c1cccc(OC)c1)[C@@H](CO)c1[nH]c3cc(OC)ccc3c12,-84.2*,-0.6,·,·
O=C(N/N=C/C=C/c1ccccc1)c1ccccc1O,·,·,-0.5,·
Cc1ccc(S(=O)(=O)N(C)C[C@H]2Oc3ccc(NC(=O)c4ccncc4)cc3C(=O)N([C@@H](C)CO)C[C@@H]2C)cc1,-87.8*,-2.6,-5.8,12.9
COC(=O)C1=COC(O[C@@H]2O[C@H](CO)[C@@H](O)[C@H](O)[C@H]2O)[C@@H]2[C@@](C)(O)CC[C@]12O (stereo not given in full),·,·,-0.3,·
C[C@H]1CN([C@@H](C)CO)S(=O)(=O)c2ccc(-c3ccncc3)cc2O[C@H]1CN(C)Cc1ccccc1,-35.4,4.8,0.6,82.0
CCS(=O)(=O)N1CC2(CN(Cc3ccccc3F)[C@H](CO)c3[nH]c4cc(OC)ccc4c32)C1,-82.5*,-1.6,·,·
C[C@H]1CN([C@@H](C)CO)S(=O)(=O)c2ccc(C#Cc3ccccc3F)cc2O[C@H]1CN(C)C(=O)Cc1cccnc1,-82.5*,-2.5,16.3,49.7
SMILES,Pf Dd2 growth,GASC1 inh,IDH1 R132H inh,Tcruzi prolif
CC(C)C#Cc1ccc([C@H]2[C@@H](CO)N(C(=O)c3cccc(F)c3)[C@H]2C#N)cc1,-68.9,-0.9,·,93.3
COc1ccc2c3c([nH]c2c1)[C@H](CO)N(Cc1cccc(F)c1)CC31CCN(C(C)=O)CC1,-82.8*,-0.4,·,·
COc1cccc(-c2ccc3c(c2)[C@@H]2[C@@H](CCN2S(=O)(=O)c2cn(C)cn2)[C@H](CO)N3)c1,-81.7*,-1.6,·,65.5
CC(=O)c1cccc(N(CC(=O)Nc2ccccc2C)S(C)(=O)=O)c1,·,·,0.5,·
C[C@H](CO)N1C[C@H](C)[C@@H](CN(C)S(=O)(=O)c2ccc(F)cc2)Oc2c(NC(=O)Nc3ccc(C(F)(F)F)cc3)cccc2C1=O,11.5,-1.2,-1.3,·
CN1c2ccc(C3=CCCCC3)cc2[C@H]2[C@H](CCN2C(=O)C2CC2)[C@@H]1CO,-88.5*,·,·,·
C/C=C/c1ccc2c(c1)[C@H]1[C@H](CCN1C(=O)c1ccc(F)cc1)[C@H](CO)N2,-89.1*,0.5,·,·
Cc1ccc(S(=O)(=O)N(C)C[C@H]2OCCCC[C@H](C)Oc3ccc(NC(=O)C4CCCCC4)cc3C(=O)N([C@@H](C)CO)C[C@@H]2C)cc1,-82.2*,-1.2,1.2,25.7
CCCN(C)C[C@H]1OCCCC[C@@H](C)Oc2ccc(NS(=O)(=O)c3ccc(C)cc3)cc2C(=O)N([C@@H](C)CO)C[C@H]1C,-86.1*,0.6,·,55.3
O=C(C[C@H]1CC[C@H]2[C@@H](COC[C@@H](O)CN2Cc2ccc3c(c2)OCO3)O1)Nc1ccccc1,-9.2,0.7,·,71.3
C[C@@H]1CN([C@H](C)CO)C(=O)c2cc(NS(=O)(=O)c3cccs3)ccc2O[C@@H]1CN(C)Cc1ccc(C(=O)Nc2ccccc2N)cc1,-87.1*,0.0,·,·
C[C@@H]1CN([C@@H](C)CO)C(=O)c2cc(C#CCc3ccccc3)cnc2O[C@H]1CN(C)CC1CCOCC1,-53.3,0.2,-0.4,-23.0
C[C@@H]1CN([C@H](C)CO)C(=O)c2cc(NC(=O)Nc3ccc(F)cc3)ccc2O[C@@H](C)CCCCO[C@@H]1CN(C)C(=O)C1CCCCC1,-92.1*,0.7,·,57.0
COc1ccc2c3c(n(C)c2c1)[C@@H](CO)N(C(=O)C1CCC1)CC31CN(C(=O)Nc2cccc(F)c2)C1,-87.2*,-2.8,·,·
COc1ccc2c3c([nH]c2c1)[C@H](CO)N(C(=O)Nc1ccc(F)cc1)CC31CCN(C(=O)Cc2ccncc2)CC1,-83.5*,-2.9,·,·
O=C(CSc1nc2ccccc2c(=O)n1-c1ccc(Cl)cc1)Nc1ccc(Cl)cc1Cl,·,·,-0.2,·
C[C@H]1CCCCO[C@@H](CN(C)C(=O)C2CCCCC2)[C@@H](C)CN([C@@H](C)CO)C(=O)c2cc(NC(=O)Nc3ccccc3)ccc2O1,-88.1*,-1.3,-4.5,65.4
COCc1cn(CC[C@@H]2CC[C@H](NC(=O)CCN3CCCCC3)[C@@H](CO)O2)nn1,5.9,67.1*,67.9*,-26.7
COC(=O)c1c(NC(=O)CN(c2cc(C)ccc2C)S(C)(=O)=O)sc2c1CCCC2,·,·,0.8,·
